Bioassay records: PubChem, several laboratories
The sample as a whole holds a higher share of hits than the screen did.
T cruzi repl: blocks replication of Trypanosoma cruzi; actives 1.4% (n = 300,000); inhibition, % (concentration not given with the values); T. cruzi beta-gal in NIH3T3, luminescence, 90 h;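 active means mean inhibition across valid replicates above about 55%, limit read from the data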;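 further: signal also drops with host cell toxicity which is not excluded here; higher percent means less beta-gal luminescence so fewer parasites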
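Assay system: NIH/3T3 host cells with β-galactosidase reporter T. cruzi; input: 5,000 host fibroblasts per well; compound: single 50 nL compound addition per well in DMSO; timing: ≥90 h infection period, 3 h prior cell attachment; measured by: GalScreen β-gal luminescence, detergent lysis, 60 min; evaluation: percent inhibition of parasite-derived β-gal signal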
L major viab: reduces viability of Leishmania major promastigotes | actives 9% (n = 200,000) | AID 1063 | resazurin fluorescence viability | inhibition, % at 10 µM; in the data active means inhibition above about 50%;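 further: promastigotes grown with compound for 44 hours at 28 °C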
Lipid droplet: modulators of hepatic lipid droplet formation; AML12 mouse hepatocytes, oleate lipid droplets, BODIPY imaging; actives 0.4% (n = 240,000); AID 1656; inhibition, % at 6.5 µM;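 active means lipid droplet intensity inhibited by at least 50%, with more than 500 cells counted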
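Assay system: AML12 mouse liver cells | Compound: 6.5 µM single-point dosing | Schedule: Overnight exposure | Technique: Fluorescence imaging, 20x objective, two fields per well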
Redox H2O2 prof: compounds producing H2O2 with reducing agent – biochemical, NIH compound library profiling, artefact control for MLSCN library redox annotation, primary screen; DTT-dependent redox cycling H2O2, phenol red/HRP absorbance; 100% = 100 µM peroxide control, 0% = buffer; activation, % at 10 µM; actives 0.03% (n = 200,000); AID 878;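 active means activation of at least 50% relative to the plate's high and low controls in the primary single-dose screen; inactive means activation below 50%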;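 further: compound incubated with DTT at 0.8 mM final as the reducing agent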
MPTP inh: blocks calcium-induced mitochondrial swelling. isolated mouse mitochondria, Ca2+ swelling absorbance, 30 min. inhibition, % at 10 µM. actives 1.4% (n = 360,000). AID 602449;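 active means inhibition of 50% or more, scaled per plate between neutral and stimulator controls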
Large screens that a line does not name were inactive.

Cc1sc2ncn(CC(=O)NCC3COc4ccccc4O3)c(=O)c2c1S(=O)(=O)N1CCCCC1 (stereo unspecified)	none
O=C(CN1CCCCC1)N/N=C/c1ccc(Cl)cc1Cl	none (no result: L major viab, Redox H2O2 prof)
Cc1ccc(N=Nc2ccc(O)c3ncccc23)cc1	T cruzi repl 57, L major viab 100
O=[N+]([O-])c1ccn(-c2nc(-c3ccccc3)cc(C(F)(F)F)n2)n1	L major viab 79.2
O=C(OCc1cn([C@@H]2C[C@H](c3ccc(Cl)cc3)N(C(=O)C3CCCCC3)C[C@H]2O)nn1)c1ccccc1	none (no result: T cruzi repl, L major viab, Lipid droplet, Redox H2O2 prof)
COc1ccc(CN2CC(C(=O)NCCC(C)C)CC2=O)cc1 (stereo unspecified)	L major viab 99.9
Cc1ccc(-n2c(C)nnc2SCC(=O)N(C)C2CCS(=O)(=O)C2)cc1 (stereo unspecified)	none (no result: T cruzi repl, L major viab, Lipid droplet, Redox H2O2 prof)
Cc1ccc(-c2c[n+](CC(=O)OCc3ccccc3)c3n2CCC3)cc1	none
CNC(=O)C(=O)Nc1cc2c3c(c1)C(C)C(=O)N3CCC2 (stereo unspecified)	none (no result: L major viab, Redox H2O2 prof)
Cc1ccccc1NC(=O)c1ccc(CN2CCc3ccccc3C2)cc1	none
COc1ccc(-n2c(C)cc(/C=C3\SC(=S)N(Cc4ccco4)C3=O)c2C)cc1	L major viab 67.6
Cc1cc2nc(CCN(Cc3cccnc3)C(=S)Nc3ccc(F)cc3)[nH]c2cc1C	T cruzi repl 61.4 (no result: Lipid droplet)
Clc1ccc(/C=C/c2ncc[nH]2)c(Cl)c1	none (no result: L major viab, Redox H2O2 prof)
O=C(Nc1ncccn1)c1ccc([N+](=O)[O-])o1	none
Cc1cc(C)cc(NC2=NCC(=O)N2Cc2ccccc2)c1	none
COC(=O)c1ccc(NC(=O)CSC2=NC(=O)C(c3ccccc3)C(=O)N2)cc1 (stereo unspecified)	L major viab 53
CCOC(=O)c1c(NC(=O)CN2CCCCC2)sc(CN(C)C)c1-c1ccccc1	T cruzi repl 68, L major viab 52
Cc1ccc(S(=O)(=O)N(CCCO)CC(O)CON=C2c3ccccc3-c3ccccc32)cc1 (stereo unspecified)	T cruzi repl 65, L major viab 100
O=C(Nc1cc2cccc([N+](=O)[O-])c2oc1=O)c1cccs1	none
Cc1ccc(-c2cc(C(=O)N/N=C/c3c(C)nn(C)c3C)c3ccccc3n2)c(C)c1	L major viab 100.1 (no result: Lipid droplet)
COC(=O)c1ccc(Cn2c(C)c(C(=O)NCc3cccs3)sc2=O)o1	none (no result: T cruzi repl, L major viab, Lipid droplet, Redox H2O2 prof)
Oc1ccc(N=Nc2ccc3c(c2)OCO3)c2ccccc12	T cruzi repl inconclusive (no result: L major viab, Redox H2O2 prof, MPTP inh)
CCC(=O)NC(=S)Nc1ccc(NC(=S)NC(=O)c2ccc(C)cc2)cc1	none
Cc1ccccc1CN(C)C(=O)c1ccc2ccccc2n1	none (no result: L major viab, Redox H2O2 prof)
Cc1nn(-c2ccccc2)c2c1C(c1ccc(Br)s1)C(C#N)=C(N)O2 (stereo unspecified)	L major viab 81 (no result: T cruzi repl)
O=C(Nc1ccc(Oc2ccc(NC(=O)c3ccco3)c(NC(=O)c3ccco3)c2)cc1)c1ccco1	L major viab 98.1
CN(CCc1ccccn1)Cc1ccc(Cl)cc1	T cruzi repl 56
CC1CCc2cc(F)ccc2N1C(=O)CCl (stereo unspecified)	L major viab 75 (no result: T cruzi repl)
COc1ccc(C(CNC(=O)COc2cccc(C(F)(F)F)c2)N2CCCC2)cc1 (stereo unspecified)	none (no result: T cruzi repl, L major viab, Lipid droplet, Redox H2O2 prof)
O=C(O)CNc1ccc(S(=O)(=O)C(F)(F)F)cc1[N+](=O)[O-]	none (no result: L major viab, Redox H2O2 prof)
COc1ccccc1NC(=O)CN1CCN(C(=O)C2CCCO2)CC1 (stereo unspecified)	none (no result: L major viab, Redox H2O2 prof)
CC(NCCCSc1ccccc1)C(O)c1ccc(O)cc1 (stereo unspecified)	none (no result: T cruzi repl, L major viab, Lipid droplet, Redox H2O2 prof)
CCOc1ccc(N2C(=O)CN(O)C=C3N=c4ccccc4=C32)cc1	none (no result: MPTP inh)
CCOC(=O)N/N=C/c1c(F)c(F)c(F)c(F)c1F	L major viab 65.3 (no result: Redox H2O2 prof)
COc1ccc(C2C3=C(CC(C)(C)CC3=O)Nc3cc4c(cc32)OCO4)cc1 (stereo unspecified)	L major viab 99 (no result: Lipid droplet)
Cc1ccc(/C=C/S(=O)(=O)NCCC(=O)NCc2ccccc2F)cc1	none (no result: T cruzi repl, L major viab, Lipid droplet, Redox H2O2 prof)
CCC(CC)C(=O)NN(C(=O)c1ccncc1)C1CC(=O)N(c2ccccc2)C1=O (stereo unspecified)	none (no result: L major viab, Lipid droplet, Redox H2O2 prof)
Oc1[nH]c2ccc(Br)cc2c1N=NC(=S)NCC1CCCO1 (stereo unspecified)	T cruzi repl 60 (no result: L major viab, Redox H2O2 prof)
COc1ccc(-n2cc3c(-c4cccc(Br)c4)nnc(C)c3n2)cc1	L major viab 59
Cc1noc(NS(=O)(=O)c2ccc(N/C=C/C(=O)c3ccc(F)cc3)cc2)c1C	none
COc1ccc(OCC(O)Cn2c(=N)n(Cc3ccccc3)c3ccccc32)cc1 (stereo unspecified)	L major viab 100.7
O=C1NCC(Nc2ccc(Br)cc2)C(=O)N1 (stereo unspecified)	none (no result: T cruzi repl, L major viab, Lipid droplet, Redox H2O2 prof)
Cc1ccccc1Nc1nc(NCc2ccco2)c2ccccc2n1	T cruzi repl 58, L major viab 100
C=CCNCCCCOc1ccccc1-c1ccccc1	L major viab 98.0
C[C@@H]1CN(C(=O)c2ccc(OC3CCN(S(=O)(=O)N(C)C)CC3)cc2)C[C@H](C)O1	none (no result: L major viab, Redox H2O2 prof)
O=C(O)CCC(=O)Nc1ccc(Sc2ccc([N+](=O)[O-])cc2)cc1	L major viab 50.5
O=C(CSc1nnc(-c2cccs2)n1-c1ccccc1)NCc1ccc2c(c1)OCO2	L major viab 58
CC1(C(=O)NS(=O)(=O)c2ccc(Cl)cc2)CCN1C(=O)Cc1ccsc1 (stereo unspecified)	none (no result: T cruzi repl, L major viab, Lipid droplet, Redox H2O2 prof)
Cc1ccc2c(Cn3cc(C(F)(F)F)cc(Cl)c3=O)cc(=O)oc2c1	L major viab 52 (no result: MPTP inh)
O=C(COc1cc(Cl)c(Cl)cc1Cl)Nc1ccc([N+](=O)[O-])cc1Cl	none (no result: L major viab, Redox H2O2 prof)
C=CCOc1c(Br)cc(CNCCCN2CCOCC2)cc1OC	T cruzi repl 58 (no result: L major viab, Redox H2O2 prof)
CCN(CC)S(=O)(=O)c1ccc(C(=O)NCC(=O)NCc2ccc3c(c2)OCO3)cc1	none (no result: T cruzi repl, L major viab, Lipid droplet, Redox H2O2 prof)
O=C(CSc1ncnc2c1cnn2-c1ccc(F)cc1)NCc1ccc2c(c1)OCO2	L major viab 63
CC(C)(C)NC(=O)CC1C[C@H](C(=O)N2CCCCC2)[C@@]2(C)c3[nH]c4ccccc4c3CCN2C1=O (stereo partly specified)	none (no result: T cruzi repl, L major viab, Lipid droplet, Redox H2O2 prof)
CCOC(=O)c1c(-c2ccc(OC)cc2)csc1/N=C/C1=C(O)CCCC1=O	none
CC1(C)CC(N2CCCC2)=CC(=[N+]2CCCC2)C1	T cruzi repl 67, L major viab 99
COc1ccc(Nc2nc(NC(C)(C)C)nc(N3CCCC3)n2)c(OC)c1	L major viab 96 (no result: Lipid droplet)
CCn1nccc1C(=O)Nc1ccc(Cl)cn1	none
CC1CN(CC(O)COCc2ccc3c(c2)OCO3)CC(C)O1 (stereo unspecified)	L major viab 69
